# From PubChem
# This is a sample that favours compounds with a hit; in the whole collection about 1.5% have one here.
# TRAIL sens C8 = sensitizes caspase-8 expressing cells to TRAIL; NB7+C8 cells + TRAIL, ATPlite viability luminescence; inhibition (viability loss, TRAIL sensitization), % at 10 µM; 360,000 compounds, 1% hits;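 active = compounds causing at least 50% loss of cell viability in the single-dose screen, relative to plate controls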
# PPC-1+TRAIL kill = compounds killing PPC-1 cancer cells with TRAIL present (potentiator screen, no TRAIL-free arm); PPC-1 cells + TRAIL, ATPLite viability luminescence; cell killing (% activity), % at 4 µM or 5 µM; 220,000 compounds, 0.41% hits; AID 1443;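 active = cell killing above 50% in the first pass at 4 µM, then a duplicate retest at 5 µM averaging 50% or more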;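 also: plate controls were cells with TRAIL plus DMSO for no effect and medium-only wells lacking cells for full effect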
# FLuc act counter = firefly luciferase counter-screen for stimulation assays. P08659. 200,000 tested, under 10 active. ATPlite luciferase biochemical, luminescence, 10 min; 0 = ATP-free wells, 1 = DMSO control. activation factor at 10 µM;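 active = luciferase activation factor, scaled between plate controls, of at least 2 with compound at 10 µM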
# Target sequence (P08659 whole entry, looked up): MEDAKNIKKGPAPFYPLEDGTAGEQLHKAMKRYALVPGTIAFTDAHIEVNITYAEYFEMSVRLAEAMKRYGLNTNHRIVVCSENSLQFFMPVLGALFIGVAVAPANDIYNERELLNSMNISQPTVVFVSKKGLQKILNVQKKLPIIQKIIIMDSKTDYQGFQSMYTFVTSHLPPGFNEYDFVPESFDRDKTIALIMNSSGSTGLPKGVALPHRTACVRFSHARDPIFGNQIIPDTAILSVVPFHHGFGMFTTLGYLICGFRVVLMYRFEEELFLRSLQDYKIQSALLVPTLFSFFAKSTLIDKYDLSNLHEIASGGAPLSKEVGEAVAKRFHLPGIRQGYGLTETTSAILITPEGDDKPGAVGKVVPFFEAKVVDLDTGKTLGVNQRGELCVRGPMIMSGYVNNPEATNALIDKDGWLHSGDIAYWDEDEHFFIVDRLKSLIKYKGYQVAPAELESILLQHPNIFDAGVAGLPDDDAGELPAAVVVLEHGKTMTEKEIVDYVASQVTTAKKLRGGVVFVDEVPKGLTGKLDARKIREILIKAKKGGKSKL
#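 Material: Luciferase/luciferin reagent mix | Doses: Test compounds dosed from 2 mM stocks in 100% DMSO | Timing: 10 min incubation after luciferase reagent addition, room temperature | Measured by: Luminescence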
# FLuc inh counter = counter-screen for luciferase assay inhibitors: firefly luciferase inhibition. 200,000 compounds, 1.5% hits. ATPLite firefly luciferase biochemical luminescence, 10 min. P08659. inhibition, % at 10 µM. AID 1006;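 active = inhibition above about 50% when tested at 10 µM, limit read from the data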
# Numbers without * were called inactive; / = not tested or not shown; ! = a repeat was not active.
SMILES,TRAIL sens C8,PPC-1+TRAIL kill,FLuc act counter,FLuc inh counter
Cc1ccc(C(=O)Nc2nc(C)c(C)s2)o1,9.1,1.1,0.6,39.7
CC1(C(=O)NS(=O)(=O)c2ccc(F)cc2F)CCN1C(=O)Cc1cc(F)ccc1F (configuration not stated),1.2,/,/,/
Cc1cc2nn(-c3cccc4ccccc34)nc2cc1N,-5.2,22.8,1,-3.1
COc1ccc(-c2cc(C(=O)N3CCN(c4ncccn4)CC3)c3ccccc3n2)cc1,63.6*,/,/,/
N#C/C(=C\c1ccc(N2CCOCC2)o1)C(=O)Nc1ccc(O)cc1,29.4,22.2,0.5,50.0*
C/C=C(\C)C(=O)OC1[C@H](OC(C)=O)C2(CO)C(CC1(C)C)C1=CCC3C4(C)CCC(O[C@@H]5O[C@H](C(=O)O)[C@@H](O[C@@H]6O[C@H](CO)[C@@H](O)[C@H](O)[C@H]6O)[C@H](O)[C@H]5O[C@H]5O[C@H](CO)[C@@H](O)[C@H](O)[C@H]5O)[C@](C)(CO)C4CCC3(C)[C@]1(C)C[C@H]2O (some centres not stated),89.0*,/,/,/
COc1ccc2c(c1)N(C)/C(=C/c1cccc[n+]1C)S2,17.4,/,/,/
COc1ccc(C2C(=O)c3ccccc3C2=O)cc1OC,4.5,32.6,0.2,82.3*
COc1ccc(C(=O)Nc2ccccc2C(=O)N/N=C/c2cccc3ccccc23)cc1,95.1*,89.6*,0,97.2*
CCC(C)c1ccc(NC(=O)c2ccco2)cc1 (configuration not stated),73.4*,/,/,/
C#Cc1ccc([C@H]2C=C(C(=O)NC3CC3)O[C@@H](OCC)[C@@H]2CCCO)cc1,-4.1,8.4,1,0.0
COc1ccc(C(=O)Nc2ccc(O)cc2C(=O)O)cc1,14.4,29.9,0.4,63.4*
CSc1ccccc1C(=O)OCC(=O)N1CCCCCC1,-6.3,/,/,/
Cc1nc2nc(-c3ccccc3)cc(=O)n2[nH]1,31.5,33.5,0.4,55.7*
CN(CCNC(=O)c1c[nH]c2c1ccc1ccccc12)CCNC(=O)c1c[nH]c2c1ccc1ccccc12,14.2,/,/,/
Cc1nn(-c2ccccc2)c(C)c1/C=N/NC(=O)c1cc(-c2ccc(Cl)s2)[nH]n1,46.5*,-24.5,1,-1.7
COc1ccc(/C=C/C(=O)c2ccc(OC)cc2OC)c(OC)c1,4.3,3.3,1,3.2
Cc1cc(C(=O)CSc2nc(N)cc(=O)[nH]2)c(C)n1CC1CCCO1 (configuration not stated),3.9,/,/,/
CCCn1c(CN2CCN(C(=O)OCC)CC2)nc2cc(NC(=O)C(C)C)ccc21,16.0,/,/,/
Nc1c(Cl)cc(-c2csc(N3CCCC3c3nc4cc(Cl)c(N5CCCCC5)cc4n3CCOCCO)n2)cc1Cl (configuration not stated),-6.4,/,/,/
Nc1nc(-c2ccc(-c3ccccc3)cc2)cs1,59.0*,7.9,0.3,71.7*
CN(C)c1ccc(N/C=C/C(=O)c2ccco2)cc1,61.5*,25.4,0,96.0*
CCOC(=O)c1sc(NC(C)=O)cc1C,-6.1,-20.2,1,-2.1
Cc1ccc(C(=O)NC2CCc3ccccc3C2=O)cc1 (configuration not stated),27.3,29.7,0.4,61.9*
O=C(CN1C(=O)S/C(=C/c2ccc(N3CCOCC3)cc2)C1=O)N1CCOCC1,61.2*,49.3,0.2,75.6*
SMILES,TRAIL sens C8,PPC-1+TRAIL kill,FLuc act counter,FLuc inh counter
O=C(O)COc1ccc(NC(=O)c2ccc3c(c2)C(=O)N(Cc2ccccc2)C3=O)cc1,2.0,/,/,/
COc1ccc(NC(=O)c2cc(F)cc(F)c2)cc1Cl,-3.4,7.4,1,-2.0
COc1c(Cl)cccc1-c1cn2ccccc2n1,73.3*,38.8,/,/
CCN1CCN(Cc2ccc(NC(=O)c3cc(NC(=O)c4cnnc5ccccc45)cc(OC)c3)cc2C(F)(F)F)CC1,55.8*!,25.6,/,/
COc1ccc2c(c1)OC/C(=C/c1cccs1)C2=O,40.6,29.7,0.1,86.9*
CCOC(=O)c1sc(NC(=O)c2ccc(OC(C)=O)cc2)nc1C,65.1*,49.8,0.9,6.7
CC(CCc1ccccc1)NC(=O)CN1C(=O)NC2(CCCCC2)C1=O (configuration not stated),-2.8,-1.3,1.1,-6.6
NC(=O)c1ccccc1NC(=O)c1ccc2ccccc2c1,58.6*,/,/,/
O=C1c2ccccc2CN2C(=O)c3ccccc3CN12,-27.2,/,/,/
CN(C)c1ccc(N=Nc2ccccc2C(=O)OCC(=O)N2CCCC2)cc1,47.5,41.9,0.3,69.9*
CCCNC1=C(N(C(C)=O)c2cccc(F)c2)C(=O)c2ccccc2C1=O,75.5*,70.5*,1,-4.7
CC(C)(C)c1ccc(O)c(/C=N\O)c1,71.5*,-22.9,1,0.0
N#CCc1ccc(OC(=O)Nc2ccccc2)cc1,-0.3,/,/,/
COc1ccc(N=C(C)C2C(=O)c3ccccc3C2=O)cc1,73.9*,/,/,/
CC12CCC(=O)N1C(C(=O)Nc1nnc(SCc3ccc(F)cc3)s1)CS2 (configuration not stated),2.3,/,/,/
CCOc1ccc(NC(=O)c2ccccc2CO)cc1,9.1,9.3,0.6,37.7
CCCCn1nnnc1C1(C)CCC(=O)N1CCc1ccccc1F (configuration not stated),-2.2,/,/,/
O=C(NC1CCCC1)C1C(c2ccc(C(F)(F)F)cc2)=Nc2ccccc2N1C(=O)c1cccc2ccccc12 (configuration not stated),9.3,/,/,/
CC(C)(C)c1ccc(C2CC2C(=O)N/N=C\c2ccc[nH]2)cc1 (configuration not stated),64.9*,9.0,0.8,16.0
CCN(CC)c1ccc(C(=C2C=CC(=[N+](CC)CC)C=C2)c2ccc(N(CC)CC)cc2)cc1,88.1*,/,/,/
Cc1c(CCCl)c(Cl)n2c(nc3ccccc32)c1C#N,88.3*,/,/,/
Nc1nc(-c2ccccc2)nc2sc3c(c12)CCCC3,76.2*,54.7*,0.1,85.2*
O=C1/C(=C/c2cccs2)Cc2ccccc21,-0.5,-4.6,0.4,58.0*
CCCCCCCNC(=O)C1(CC2CC(c3ccc(Cl)cc3)=NO2)CCN(C(=O)Cc2ccc(F)cc2)CC1 (configuration not stated),22.5,/,/,/
Cc1cccc2sc(NNC(=O)c3cc(=O)c4ccccc4o3)nc12,17.1,31.9,0.6,44.4
SMILES,TRAIL sens C8,PPC-1+TRAIL kill,FLuc act counter,FLuc inh counter
O=c1cc(-c2ccccc2)nc2nc(-c3ccco3)[nH]n12,20.8,30.0,0.3,72.5*
c1csc(-c2nc(CN3CCSCC3)cs2)c1,31.1,24.6,/,/
O=C(NCCc1ccccc1)c1ccc2nccnc2c1,35.9,/,0.2,77.0*
c1ccc(-c2cn3c(n2)-c2ccccc2C3)cc1,68.7*,44.5,0.1,87.2*
Cc1cn([C@H]2C[C@H](O)[C@@H](/C=C/C(=O)NCCc3ccc(S(N)(=O)=O)cc3)O2)c(=O)[nH]c1=O,7.9,/,/,/
Fc1cccc(CSc2ccc3nnc(-c4cccnc4)n3n2)c1,0.1,12.4,0.9,5.1
CCCN1C(=O)C(=O)c2cc(Cl)ccc21,8.1,/,/,/
O=C(NCCc1ccc(Cl)cc1)C1CCC(CNc2c(N3CCCCC3)c(=O)c2=O)CC1 (configuration not stated),51.1*,-1.2,1.1,-10.4
Cn1cnc([N+](=O)[O-])c1Sc1nc(N)nc2c1ncn2C1CC(O)C(CO)O1 (configuration not stated),71.8*,/,/,/
Cc1cc(NC(=O)CSc2nnc(-c3ccc4c(c3)OCCO4)o2)no1,48.9*,45.3,0.9,11.7
CC(C)C(=O)Nc1cccc(C(=O)Nc2ccccc2C(=O)O)c1,28.1,-6.1,0.4,60.6*
CCN(CC)c1ccc(C(=O)NNC(=O)CCl)cc1,5.1,5.4,1,1.4
CSc1ncc(Cl)c(C(=O)Nc2ccc(C)c(C)c2)n1,-6.2,/,/,/
O=[N+]([O-])c1ccc(Nc2ccccc2)c2nonc12,-6.0,/,/,/
Cc1cc2nc(-c3ccc4c(c3)CCC4)ccn2n1,-10.8,4.9,1,-1.6
CC(C)(C)c1ccc(C(=O)Nc2cccc(-n3cnnn3)c2)cc1,71.1*,/,/,/
